As usually defined, the inhibition is the relative decrease from the control value, in per cent. Read a low inhibition as a weak effect. Broadly, the Inhibition is the drop in the measured response relative to a control, in per cent. A high value points to a response far below the control. In general, IC50 refers to the point on the concentration scale where inhibition reaches its midpoint.

The source made the active and inactive calls. No cut-off for these calls is given here.

13 molecules from ChEMBL document CHEMBL1147211, “Synthetic N-pyridinyl(methyl)-indol-3-ylpropanamides as new potential immunosuppressive agents” (Eur J Med Chem, 2007) can be followed below.

For assay [1], the system named is Splenocyte. Nature of the assay: (§1) Antiproliferative activity against ConA-stimulated mouse splenocytes at 90 uM after 72 hrs by MTT assay. The assay is classed as functional. In a few lines:
(§2)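 Spleens pooled from two 8-week-old female C57BL/6 mice were homogenized in HBSS, and red cells were lysed with 20 mM Tris-HCl/140 mM NH4Cl. Cells were seeded at 1.5×10^5/well and stimulated with 1 ug/mL ConA plus compound in complete RPMI with 50 µM mercaptoethanol, at 37 °C and 5% CO2 for 72 h. Read-out was MTT for 4 h and OD at 570 nm, in sextuplicate. Inhibition was calculated as (OD control − OD treated)/OD control × 100.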
Background: Formazan colour is commonly taken as a measure of viable cells.

Assay [2] has as its system Splenocyte. The assay is described as follows: (§3) Antiproliferative activity against ConA-stimulated mouse splenocytes at 30 uM after 72 hrs by MTT assay. The assay is classed as functional. In a few lines:
as §2

Assay [3] is described as follows: as §1. The format is functional. The following applies: Splenocyte. Summed up:
as §2

Assay [4] in a line: as §3. The format is functional. The conditions noted are these: Splenocyte. Summed up:
as §2

Assay [5] concerns Mus musculus. Nature of the assay: Inhibition of DTH foot-pad swelling in orally dosed BALB/C mouse after 5 days. The assay is classed as functional. In a few lines:
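Female BALB/c mice, 8–9 weeks old and five per group, were primed i.v. with 5×10^6 SRBC in PBS. Compound in olive oil was given orally once daily for five days, from priming until challenge. On day 4, 3–4×10^8 SRBC were injected into the right hind footpad and PBS into the left. Footpad swelling difference was measured 24 h later, and inhibition was expressed relative to control mice.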

A short description of assay [6]: Antiproliferative activity against PHA-stimulated human peripheral blood lymphocytes assessed as [3H]thymidine uptake after 48 hrs. The format is functional. The conditions noted are these: PBL. Summed up:
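Human PBL from healthy donors were isolated by Ficoll-Hypaque and seeded at 1×10^5/well. They were stimulated with 0.3 µg/mL PHA plus compound (6.25–100 µM; DMSO stock diluted in complete RPMI) at 37 °C and 5% CO2 for 48 h. [3H]thymidine (1 µCi/well) was added for the last 6–8 h, and uptake was counted by beta counter, in sextuplicate. Values are mean ± SEM of three independent experiments.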

Assay [7] in a line: Cytotoxicity assessed as cell viability of ConA-stimulated mouse splenocytes at 100 uM after 48 hrs by MTT assay.
Assay [8] deals with Splenocyte. Nature of the assay: Inhibition of mitogen dependent T cell proliferation in mouse splenocytes. The format is functional, cell-based. In a few lines: as §2

For the molecule `Cn1cc(CCC(=O)Nc2ccncc2)c2cc(Cl)ccc21`, the outcome in assay [1] and in assay [2] was inactive.

With `Cc1cc(C)nc(NC(=O)CCc2cn(Cc3ccc(Cl)cc3)c3ccc(Cl)cc23)c1`, the result in assay [1] and in assay [2] was inactive.

With `Cc1cc(C)nc(NC(=O)CCc2cn(Cc3ccc(Cl)cc3)c3ccccc23)c1`, the result in assay [1] and in assay [2] was inactive.

Consider `O=C(CCc1cn(Cc2ccccc2)c2ccccc12)NCc1cccnc1`, for which, in assay [3], the inhibition at 90 µM is 38%. The molecule further registered an inhibition at 30 µM in assay [4] of 20%.

As for `O=C(CCc1cn(Cc2ccccc2)c2ccccc12)Nc1ccncc1`, the result in assay [1] and in assay [2] was inactive.

On to `O=C(CCc1c[nH]c2ccccc12)Nc1ccncc1`, for which the outcome in assay [1] and in assay [2] was inactive.

In the case of `Cc1cc(C)nc(NC(=O)CCc2cn(Cc3ccccc3)c3ccccc23)c1`, the outcome in assay [1] and in assay [2] was inactive.

In assay [3], `Cc1cc(C)nc(NC(=O)CCc2c[nH]c3ccccc23)c1` gave an inhibition at 90 µM of 76%. The inhibition at 30 µM in assay [4] came out at 22%.

Take `O=C(CCc1cn(Cc2ccc(Cl)cc2)c2ccccc12)Nc1ccncc1`: the inhibition at 90 µM in assay [3] came out at 87%. In addition, the inhibition at 30 µM in assay [4] turned out to be 19%. The same molecule had an Inhibition in assay [5] of 69%. The IC50 in assay [6] came to 25 µM; in assay [8] it was 17 µM. Moreover, the Cell viability in assay [7] was 95%.

For `O=C(CCc1c[nH]c2ccccc12)NCc1cccnc1`, at 90 µM the inhibition in assay [3] was 38%. Moreover, in assay [4], at 30 µM the inhibition was 38%.

Turning to `O=C(CCc1cn(Cc2ccc(Cl)cc2)c2ccc(Cl)cc12)NCc1cccnc1`, the result in assay [1] and in assay [2] was inactive.

In the case of `Cn1cc(CCC(=O)NCc2cccnc2)c2cc(Cl)ccc21`, the inhibition at 90 µM in assay [3] was determined as 37%. In addition, the inhibition at 30 µM in assay [4] was 22%.

Molecule `O=C(CCc1cn(Cc2ccc(Cl)cc2)c2ccccc12)NCc1cccnc1` had an inhibition at 90 µM in assay [3] of 55%. The molecule further gave an inhibition at 30 µM in assay [4] of 27%.
